Activity calls are given as the source filed them. The rule behind the calls is not given here.
Tests used:
U-937 [1] = assay: Antiinflammatory activity in human U937 cells assessed as inhibition of PMA/LPS-stimulated TNFalpha production after 24 hrs by ELISA; format: functional, cell-based; settings: U-937, 24 h
Procedure, shortened: (§1)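 TNF-α from U937 cells was quantified by ELISA. Percent inhibition was read at 20 μM, and IC50 (μM) was reported as mean ± error.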

U-937 [2] = assay: Antiinflammatory activity in human U937 cells assessed as inhibition of PMA/LPS-stimulated IL-6 production at 20 uM after 24 hrs by ELISA; format: functional, cell-based
[3] = Cytotoxicity against human U937 cells assessed as cell viability at 20 uM relative to control; format: cell-based, U-937; settings: read-out: Activity
U-937 [4] = assay: Antiinflammatory activity in human U937 cells assessed as inhibition of PMA/LPS-stimulated TNFalpha production at 20 uM after 24 hrs by ELISA relative to control; format: functional; settings: U-937, 24 h; procedure, shortened: as §1
Mus musculus [5] = assay: Antiinflammatory activity in BALB/c mouse assessed as inhibition of LPS-induced TNFalpha production at 100 mg/kg, administered for 3 days followed by LPS stimulation by ELISA; format: functional, organism-based
Procedure, shortened: (§2)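 BALB/c mice were pre-treated with 100 mg/kg test compound for three consecutive days, then challenged with LPS at 10 mg/kg IP. Serum TNF-α and IL-6 were measured by ELISA and compared with LPS-only and vehicle control groups. Values are mean ± S.E.M., n = 5.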

Mus musculus [6] = assay: Antiinflammatory activity in BALB/c mouse assessed as inhibition of LPS-induced IL6 production at 100 mg/kg, administered for 3 days followed by LPS stimulation by ELISA; format: functional, organism-based; procedure, shortened: as §2
U-937 [7] = assay: Antiinflammatory activity in human U937 cells assessed as inhibition of PMA/LPS-stimulated TNFalpha production at 1 uM after 24 hrs by ELISA relative to control; format: functional; settings: U-937, 24 h

Compound	IC50 (U-937 [1]) [nM]	inhibition (U-937 [2])	viability at 20 µM [3] [%]	inhibition at 20 µM (U-937 [4]) [%]	inhibition (Mus musculus [5])	inhibition (Mus musculus [6])	inhibition at 1 µM (U-937 [7]) [%]
COC(=O)C1=C(OC)C(=O)OC1C1=C(Cl)c2cc(Br)ccc2OC1 (configuration not stated)	13000	inactive	94.3	80.2	–	–	–
CCOC(=O)C1=C(OCC)C(=O)OC1c1c(Cl)c2cc(Cl)ccc2oc1=O (configuration not stated)	423	inactive	90.7	97.1	Active	Active	–
CCOC(=O)C1=C(OCC)C(=O)OC1c1c(Cl)c2ccccc2oc1=O (configuration not stated)	–	inactive	75.9	40.7	–	–	–
CCOC(=O)C1=C(OCC)C(=O)OC1c1c(Cl)c2cc(C)ccc2oc1=O (configuration not stated)	–	inactive	79.8	32.3	–	–	–
COC(=O)C1=C(OC)C(=O)OC1c1c(Cl)c2ccccc2oc1=O (configuration not stated)	–	inactive	78.3	27.1	–	–	–
CCOC(=O)C1=C(OCC)C(=O)OC1C1=C(Cl)c2c(ccc(C)c2C)OC1 (configuration not stated)	–	inactive	85.2	29.7	–	–	–
COC(=O)C1=C(OC)C(=O)OC1C1=C(Cl)c2ccc(C)c(C)c2OC1 (configuration not stated)	–	inactive	93.8	45.7	–	–	–
CCOC(=O)C1=C(OCC)C(=O)OC1C1=C(Cl)c2cc(C)c(C)cc2OC1 (configuration not stated)	11200	inactive	93.4	96.1	–	–	–
COC(=O)C1=C(OC)C(=O)OC1c1c(Cl)c2cc(Cl)ccc2oc1=O (configuration not stated)	6240	inactive	93.1	75	–	–	–
COC(=O)C1=C(OC)C(=O)OC1C1=C(Cl)c2ccc3ccccc3c2OC1 (configuration not stated)	–	inactive	80.2	29.1	–	–	–
CCOC(=O)C1=C(OCC)C(=O)OC1C1=C(Cl)c2ccccc2OC1 (configuration not stated)	–	inactive	88.9	50.6	–	–	–
CCOC(=O)C1=C(OCC)C(=O)OC1C1=C(Cl)c2cc(Cl)ccc2OC1 (configuration not stated)	10600	inactive	79.4	75.9	–	–	–
CCOC(=O)C1=C(OCC)C(=O)OC1c1c(Cl)c2cc(-c3ccccc3)ccc2oc1=O (configuration not stated)	–	inactive	83.1	20	–	–	–
COC(=O)C1=C(OC)C(=O)OC1c1c(Cl)c2cc(C)c(C)cc2oc1=O (configuration not stated)	–	inactive	75.9	34.9	–	–	–
CCOC(=O)C1=C(OCC)C(=O)OC1C1=C(Cl)c2ccc3ccccc3c2OC1 (configuration not stated)	–	inactive	83.6	4.1	–	–	–
CCOC(=O)C1=C(OCC)C(=O)OC1C1=C(Cl)c2cc(Br)ccc2OC1 (configuration not stated)	3260	inactive	87.2	73.3	–	–	–

Compound	IC50 (U-937 [1]) [nM]	inhibition (U-937 [2])	viability at 20 µM [3] [%]	inhibition at 20 µM (U-937 [4]) [%]	inhibition (Mus musculus [5])	inhibition (Mus musculus [6])	inhibition at 1 µM (U-937 [7]) [%]
CCOC(=O)C1=C(OCC)C(=O)OC1c1c(Cl)c2cc(C)c(C)cc2oc1=O (configuration not stated)	–	inactive	79	26.8	–	–	–
COC(=O)C1=C(OC)C(=O)OC1C1=C(Cl)c2cc(C)c(C)cc2OC1 (configuration not stated)	–	inactive	90.7	49.7	–	–	–
COC(=O)C1=C(OC)C(=O)OC1C1=C(Cl)c2ccccc2OC1 (configuration not stated)	18700	inactive	88.1	95.5	–	–	–
COC(=O)C1=C(OC)C(=O)OC1C1=C(Cl)c2cc(Cl)ccc2OC1 (configuration not stated)	–	inactive	84.6	19.4	–	–	–
CCOC(=O)C1=C(OCC)C(=O)OC1C1=C(Cl)c2ccc(C)c(C)c2OC1 (configuration not stated)	–	inactive	89.9	23.3	–	–	–
C[C@]12C=CC(=O)C=C1CC[C@@H]1[C@@H]2[C@@H](O)C[C@@]2(C)[C@H]1CC[C@]2(O)C(=O)CO [PREDNISOLONE]	33	–	–	–	–	–	98
CCOC(=O)C1=C(OCC)C(=O)OC1C1=C(Cl)c2cc(C)ccc2OC1 (configuration not stated)	–	inactive	81.6	6.4	–	–	–
COC(=O)C1=C(OC)C(=O)OC1c1c(Cl)c2cc(Br)ccc2oc1=O (configuration not stated)	70	inactive	85.3	76.9	–	–	–
COC(=O)C1=C(OC)C(=O)OC1c1c(Cl)c2cc(C)cc(C)c2oc1=O (configuration not stated)	–	inactive	86.1	44.9	–	–	–
COC(=O)C1=C(OC)C(=O)OC1C1=C(Cl)c2cc(C)ccc2OC1 (configuration not stated)	–	inactive	88.5	35.6	–	–	–
CCOC(=O)C1=C(OCC)C(=O)OC1c1c(Cl)c2cc(C)cc(C)c2oc1=O (configuration not stated)	1110	inactive	96.8	80.2	–	–	–
COC(=O)C1=C(OC)C(=O)OC1c1c(Cl)c2cc(-c3ccccc3)ccc2oc1=O (configuration not stated)	–	inactive	82.3	44.2	–	–	–
COC(=O)C1=C(OC)C(=O)OC1C1=C(Cl)c2c(ccc(C)c2C)OC1 (configuration not stated)	142	inactive	92.1	70.4	Active	Active	–
COC(=O)C1=C(OC)C(=O)OC1c1c(Cl)c2cc(C)ccc2oc1=O (configuration not stated)	–	inactive	84.3	14.8	–	–	–
CCOC(=O)C1=C(OCC)C(=O)OC1c1c(Cl)c2cc(Br)ccc2oc1=O (configuration not stated)	47	inactive	83	91	–	–	–
